ChEMBL document CHEMBL4118021, “Studies of TAK1-centered polypharmacology with novel covalent TAK1 inhibitors” (Bioorg Med Chem, 2017)
pIC50: −log10 of the molar value. Active and inactive are the calls of the source. The rule behind the calls is not given here.

What was measured:
[1] = biological target: T1, Mitogen-activated protein kinase kinase kinase 7 (Homo sapiens, UniProt O43318); experiment: Inhibition of TAK1 (unknown origin) by LanthaScreen assay
T1 sequence (O43318 whole entry): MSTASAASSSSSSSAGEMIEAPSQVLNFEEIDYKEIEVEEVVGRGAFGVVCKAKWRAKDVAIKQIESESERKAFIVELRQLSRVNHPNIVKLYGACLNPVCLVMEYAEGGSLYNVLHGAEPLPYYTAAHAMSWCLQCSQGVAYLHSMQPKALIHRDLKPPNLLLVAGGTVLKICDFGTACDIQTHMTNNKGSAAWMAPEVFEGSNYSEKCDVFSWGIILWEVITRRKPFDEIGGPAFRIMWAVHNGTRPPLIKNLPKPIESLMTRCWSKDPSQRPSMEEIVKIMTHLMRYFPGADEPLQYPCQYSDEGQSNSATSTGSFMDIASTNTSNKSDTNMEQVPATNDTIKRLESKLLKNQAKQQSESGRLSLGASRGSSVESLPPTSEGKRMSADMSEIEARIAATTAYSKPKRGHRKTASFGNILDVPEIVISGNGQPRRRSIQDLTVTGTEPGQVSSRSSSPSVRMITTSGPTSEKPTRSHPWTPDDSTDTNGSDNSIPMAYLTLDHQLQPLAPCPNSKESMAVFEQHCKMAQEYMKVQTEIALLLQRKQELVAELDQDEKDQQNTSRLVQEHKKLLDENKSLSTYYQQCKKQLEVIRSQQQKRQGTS

[2] = system: BaF3; experiment: Antiproliferative activity against mouse BA/F3 cells after 72 hrs by CellTiter-Glo assay; type: cell-based; conditions: BaF3, 72 h
[3] = system: BaF3; experiment: Antiproliferative activity against mouse BA/F3 cells harboring KRAS G12D mutant after 72 hrs by CellTiter-Glo assay; type: functional, cell-based; conditions: BaF3, 72 h
[4] = system: BaF3; experiment: Antiproliferative activity against mouse BA/F3 cells harboring KRAS G12D mutant after 72 hrs in presence of IL-3 by CellTiter-Glo assay; type: functional, cell-based; conditions: BaF3, 72 h
[5] = system: BaF3; experiment: Antiproliferative activity against mouse BA/F3 cells harboring NRAS G12D mutant after 72 hrs by CellTiter-Glo assay; type: functional, cell-based; conditions: BaF3, 72 h
Method in brief: (§1)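 Ba/F3 parental or RAS-transformed cells were seeded at 1000 viable cells/well, without or with IL-3 as the line states, at 37 °C and 5% CO2. After 4 h, nine four-fold serial dilutions were added in triplicate (final 0.5–30,000 nM, 0.3% DMSO). DMSO wells served as 100% viability.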

[6] = system: BaF3; experiment: Antiproliferative activity against mouse BA/F3 cells harboring NRAS G12D mutant after 72 hrs in presence of IL-3 by CellTiter-Glo assay; type: functional, cell-based; conditions: BaF3, 72 h; method in brief: as §1
[7] = system: SW-620; experiment: Antiproliferative activity against human SW620 cells harboring KRAS G12V mutant after 72 hrs by CellTiter-Glo assay; type: functional, cell-based; conditions: SW-620, 72 h
[8] = system: SK-CO-1; experiment: Antiproliferative activity against human SKCO1 cells harboring KRAS G12V mutant after 72 hrs by CellTiter-Glo assay; type: functional, cell-based; conditions: SK-CO-1, 72 h
[9] = system: PANC-1; experiment: Antiproliferative activity against human PANC1 cells harboring KRAS G12D mutant after 72 hrs by CellTiter-Glo assay; type: functional, cell-based; conditions: PANC-1, 72 h
[10] = system: ASPC1; experiment: Antiproliferative activity against human AsPC1 cells harboring KRAS G12D mutant after 72 hrs by CellTiter-Glo assay; type: functional, cell-based; conditions: ASPC1, 72 h
[11] = Antiproliferative activity against human SW156 cells harboring wild type KRAS after 72 hrs by CellTiter-Glo assay; type: functional, cell-based
[12] = Antiproliferative activity against human URMC6 cells harboring wild type KRAS after 72 hrs by CellTiter-Glo assay; type: functional, cell-based
[13] = biological target: T2, Mitogen-activated protein kinase kinase kinase 7 (Homo sapiens) (UniProt O43318); experiment: Inhibition of biotin-labeled N-(2-(2-(2-(2-(4-(4-((4-((2-Acrylamidophenyl)amino)-5-chloropyrimidin-2-yl)amino)phenyl)piperazin-1-yl)ethoxy)ethoxy)ethoxy)ethyl)-5-((3aS,4S,6aR)-2-oxohexahydro-1H-thieno[3,4-d]imidazol-4-yl)pentanamide probe binding to TAK1 in human NCI-H358 cells at 10 uM after 6 hrs by immunoblot based competitive pull down assay; type: cell-based
T2 sequence (whole entry): T1 sequence (O43318 whole entry)
Method in brief: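 H358 cells given 1 or 10 μM compound for 6 h, medium removed, cells rinsed twice with cold PBS and lysed in MPER buffer. Lysates incubated overnight at 4 °C with 1 μM biotinylated covalent probe, captured on streptavidin beads, and TAK1 recovery assessed by immunoblotting with anti-TAK1 antibody.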

[14] = system: MOLM-14; experiment: Antiproliferative activity against human MOLM14 cells harboring FLT3-ITD mutant at […] to […] nM after 72 hrs by CellTiter-Glo assay; type: functional, cell-based
[15] = system: NALM-6; experiment: Antiproliferative activity against human NALM6 cells harboring NARS A146T mutant at […] to […] nM after 72 hrs by CellTiter-Glo assay; type: functional, cell-based
[16] = system: HEL; experiment: Antiproliferative activity against human HEL cells at […] to […] nM after 72 hrs by CellTiter-Glo assay; type: functional, cell-based
[17] = system: U-937; experiment: Antiproliferative activity against human U937 cells at […] to […] nM after 72 hrs by CellTiter-Glo assay; type: functional, cell-based
[18] = biological target: T2, Mitogen-activated protein kinase kinase kinase 7 (Homo sapiens); experiment: Inhibition of TAK1 in RA patient-derived synovial fibroblasts assessed as inhibition of TNFalpha-induced cytokine secretion at 3 uM preincubated for 3 hrs followed by TNFalpha stimulation measured after 18 hrs by sandwich immunoassay
Method in brief: (§2)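 Primary RA synovial fibroblasts (donor RA2159) seeded 1000 cells/well and grown ~24 h at 37 °C, 5% CO2. Starved overnight in basal medium, then ~4 h in basal medium with 0.1% BSA. Two adjacent wells pooled per replicate, in biological duplicate. Supernatants diluted 1:3 and run on Luminex 27-plex/21-plex sandwich immunoassays for 48 analytes, with spiked-ligand and mock-supernatant background controls.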

[19] = biological target: T2, Mitogen-activated protein kinase kinase kinase 7 (Homo sapiens); experiment: Inhibition of TAK1 in RA patient-derived synovial fibroblasts assessed as inhibition of IL-1alpha-induced cytokine secretion at 3 uM preincubated for 3 hrs followed by IL-1alpha stimulation measured after 18 hrs by sandwich immunoassay; method in brief: as §2
[20] = biological target: T2, Mitogen-activated protein kinase kinase kinase 7 (Homo sapiens); experiment: Inhibition of TAK1 in RA patient-derived synovial fibroblasts assessed as inhibition of poly(I:C)-induced cytokine secretion at 3 uM preincubated for 3 hrs followed by poly(I:C) stimulation measured after 18 hrs by sandwich immunoassay; method in brief: as §2
[21] = Increase in secretion of basic-FGF in TNFalpha activated RA patient-derived synovial fibroblasts at 0.6 to 3 uM preincubated for 3 hrs followed by TNFalpha stimulation measured after 18 hrs by sandwich immunoassay; conditions: human
Method in brief: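 Primary RA patient synovial fibroblasts (donor RA2159) were seeded at 1000 cells/well, grown about 24 h, then starved overnight and again about 4 h in basal medium with 0.1% BSA. Cells were pre-incubated 3 h with inhibitor (0.6 or 3 μM) or DMSO, then stimulated 18 h with 10 ng/mL TNFα. Paired wells were pooled, in biological duplicate. Pooled supernatants were diluted 1:3 and read on Luminex bead sandwich immunoassays, with mock-medium background and spiked-ligand controls.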

[22] = system: NCI-H23; experiment: Antiproliferative activity against human NCI-H23 cells harboring KRAS G12C mutant after 72 hrs by CellTiter-Glo assay; type: functional, cell-based; conditions: for pIC50: NCI-H23, 72 h
Method in brief: (§3)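 NCI-H23 or NCI-H358 cells seeded at 2000 cells/well and grown 48 h before drug. Varying doses were added and cells incubated 72 h. Viability was read as CellTiter-Glo luminescence, and growth-inhibition IC50 was calculated from dose-response curves.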

[23] = system: NCI-H358; experiment: Antiproliferative activity against human NCI-H358 cells harboring KRAS G12C mutant after 72 hrs by CellTiter-Glo assay; type: functional, cell-based; method in brief: as §3

Row | SMILES | pIC50 [1] | pIC50 [2] | pIC50 [3] | pIC50 [4] | further results
1 | CCC(=O)Nc1ccccc1Nc1nc(Nc2ccc(N3CCN(C)CC3)cc2)ncc1Cl | 5.79 | – | – | 8.05 | pIC50 [7]: 6.61; pIC50 [8]: 7.27; pIC50 [9]: 6.37; pIC50 [10]: 7.14; pIC50 [11]: 6.44; pIC50 [12]: 6.58; inhibition [13]: inactive
2 | C=CC(=O)Nc1ccccc1Oc1ccnc(Nc2ccc(N3CCN(C)CC3)cc2)n1 | 6.02 | 5.72 | – | 5.85 | –
3 | C=CC(=O)Nc1ccccc1-n1ccc2cnc(Nc3ccc(N4CCN(C)CC4)cc3)nc21 | 5.52 | 5.48 | 6.04 | – | pIC50 [5]: 5.69
4 | C=CC(=O)Oc1ccccc1Nc1nc(Nc2cccc(N3CCOCC3)c2)ncc1Cl | 8.49 | – | – | 6.08 | inhibition [13]: Active
5 | C=CC(=O)Oc1ccccc1Nc1nc(Nc2cccc(N3CCN(C(C)=O)CC3)c2)ncc1Cl | 8.77 | – | 6.55 | 6.34 | –
6 | C=CC(=O)Oc1ccccc1Nc1nc(Nc2ccc(N3CCN(C)CC3)cc2)ncc1Cl | 8.48 | 6.63 | 7.36 | 6.26 | –
7 | C=CC(=O)Oc1ccccc1Nc1nc(Nc2ccc(N3CCOCC3)cc2)ncc1Cl | 8.36 | 6.37 | 7.25 | 6.13 | pIC50 [5]: 7.33; pIC50 [6]: 6.41; Activity [14]: Active; Activity [15]: inactive; Activity [16]: inactive; Activity [17]: Active
8 | CCN1CCN(Cc2ccc(NC(=O)c3ccc(C)c(Oc4ccnc5[nH]ccc45)c3)cc2C(F)(F)F)CC1 | – | – | – | – | Activity [21]: Non-Toxic
9 | CN1CCN(c2ccc(Nc3ncc(Cl)c(Nc4ccccc4NC(=O)CCl)n3)cc2)CC1 | 7.60 | 6.69 | 7.51 | 6.42 | pIC50 [5]: 8.00; pIC50 [6]: 6.75; Activity [14]: Active; Activity [15]: inactive; inhibition [13]: Active; Activity [22]: Active; Activity [23]: Active; Activity [16]: inactive; Activity [17]: Active
10 | CC(C)Nc1cc(-c2c[nH]c(C(=O)N[C@H](CO)c3cccc(Cl)c3)c2)c(Cl)cn1 [ULIXERTINIB] | – | 5.65 | 6.33 | 5.07 | pIC50 [7]: 6.30; pIC50 [8]: 6.45; pIC50 [10]: 6.07; pIC50 [11]: 5.91; pIC50 [22]: 6.00
11 | Cn1c(=O)n(-c2ccc(C(C)(C)C#N)cc2)c2c3cc(-c4cnc5ccccc5c4)ccc3ncc21 [DACTOLISIB] | – | – | – | – | pIC50 [22]: 6.00
12 | Cn1cnc2c(F)c(Nc3ccc(Br)cc3Cl)c(C(=O)NOCCO)cc21 [SELUMETINIB] | – | – | 7.00 | < 5.00 | pIC50 [7]: 7.82; pIC50 [8]: 6.93; pIC50 [10]: 7.19
13 | C=CC(=O)Nc1cc(NC(C)=O)ccc1Nc1nc(Nc2ccc(N3CCN(C)CC3)cc2)ncc1Cl | 5.79 | – | 5.87 | 5.43 | –

Continued, in another order:

Row | pIC50 [1] | pIC50 [2] | pIC50 [3] | pIC50 [4] | SMILES | further results
14 | 8.14 | 5.53 | 6.51 | 6.07 | C=CC(=O)Nc1ccccc1Oc1nc(Nc2cnn(C)c2)ncc1Cl | pIC50 [5]: 6.75; pIC50 [6]: 5.99
15 | 7.24 | 5.87 | 6.74 | 5.92 | C=CC(=O)Nc1ccccc1Oc1nc(Nc2ccc(N3CCN(C)CC3)cc2)ncc1C1CC1 | –
16 | 8.34 | – | 7.16 | 6.14 | C=CC(=O)Nc1ccccc1Oc1nc(Nc2cnn(C3CCOCC3)c2)ncc1Cl | –
17 | 8.15 | 6.27 | 7.17 | 6.38 | C=CC(=O)Nc1ccccc1Oc1nc(Nc2cnn(C(F)F)c2)ncc1Cl | pIC50 [5]: 7.04; pIC50 [6]: 6.56; Activity [14]: Active; Activity [15]: inactive; inhibition [13]: Active; Activity [16]: inactive; Activity [17]: Active
18 | 7.08 | 6.08 | 6.02 | 6.12 | C=CC(=O)Nc1ccccc1Sc1nc(Nc2ccc(N3CCN(C)CC3)cc2)ncc1Cl | –
19 | 5.56 | – | – | 5.45 | C=CC(=O)Nc1ccccc1Oc1nc(Nc2ccc(N3CCN(C)CC3)cc2)nc(N)c1Cl | –
20 | 5.91 | 5.68 | 6.03 | 5.44 | CCC(=O)Nc1ccccc1Oc1nc(Nc2cnn(CCOC)c2)ncc1Cl | Activity [14]: Active; pIC50 [7]: 5.78; pIC50 [8]: 5.58; pIC50 [10]: 5.30; pIC50 [12]: 5.83; inhibition [13]: inactive; inhibition [18]: inactive; inhibition [19]: inactive; inhibition [20]: inactive; Activity [17]: Active
21 | 7.12 | 6.32 | 7.24 | 6.51 | C=CC(=O)Nc1ccccc1Oc1nc(Nc2ccc(N3CCN(C)CC3)cc2)ncc1OC | –
22 | 7.04 | 6.41 | 6.95 | 6.45 | C=CC(=O)Nc1ccccc1Oc1nc(Nc2ccc(N3CCN(C)CC3)cc2)ncc1C | –
23 | – | – | 6.72 | 7.22 | CCC(=O)Nc1ccccc1Oc1nc(Nc2ccc(N3CCN(C)CC3)cc2)ncc1Cl | pIC50 [7]: 6.15; pIC50 [8]: 6.67; pIC50 [9]: 5.87; pIC50 [10]: 5.57; pIC50 [11]: 5.43; pIC50 [12]: 6.35; inhibition [13]: inactive; inhibition [18]: inactive; inhibition [19]: inactive; inhibition [20]: inactive
